Most compounds without a hit are left out; they make up all but 1.6% or so of the library.
H9c2 TAG inh = inhibitors of triacylglycerol accumulation, primary screen, cell-based, uHTS, fluorescence, H9c2 | H9c2 cells, Nile Red lipid (TAG) fluorescence; cells loaded with 200 µM oleic acid | hit rate 0.66% among 230,000 | inhibition, % at 12.5 µM;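 active = pattern-corrected inhibition of lipid staining of at least 50% with the nuclear-stain viability signal not falling by more than 50%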;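 note: 0% = DMSO wells and 100% = triacsin C control wells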
SR-BI HDL uptake = inhibitors of SR-BI mediated HDL lipid uptake, primary screen, ldlA[mSR-BI] cells, fluorescence, single point | ldlA[mSR-BI] CHO cells, DiI-HDL uptake fluorescence, 3 h | hit rate 0.96% among 320,000 | Scavenger receptor class B member 1 (Mus musculus), Q61009 | AID 488896, 2010 | inhibition, % at 12.5 µM;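 active = mean replicate inhibition of at least 70% and a set share of replicates each scoring 70 or more; inconclusive = meets just one of the two criteria; inactive = fails both criteria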;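 note: 0% = median of neutral control wells and 100% = median of positive control wells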
Target sequence (Q61009 whole entry, looked up): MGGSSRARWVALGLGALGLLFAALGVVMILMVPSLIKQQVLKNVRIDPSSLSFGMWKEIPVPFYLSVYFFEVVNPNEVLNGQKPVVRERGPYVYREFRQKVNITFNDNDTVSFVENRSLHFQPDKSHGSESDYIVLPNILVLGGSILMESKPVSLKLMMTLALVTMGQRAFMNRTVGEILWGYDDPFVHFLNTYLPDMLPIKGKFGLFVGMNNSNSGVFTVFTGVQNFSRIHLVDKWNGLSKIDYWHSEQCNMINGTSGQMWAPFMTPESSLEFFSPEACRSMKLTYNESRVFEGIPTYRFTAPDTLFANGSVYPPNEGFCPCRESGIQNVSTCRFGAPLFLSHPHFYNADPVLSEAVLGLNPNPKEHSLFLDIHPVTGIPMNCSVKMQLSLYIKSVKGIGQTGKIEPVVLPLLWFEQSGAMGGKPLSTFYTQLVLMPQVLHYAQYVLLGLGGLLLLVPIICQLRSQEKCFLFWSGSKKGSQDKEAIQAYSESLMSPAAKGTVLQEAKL
Vif imaging = HIV Vif self-association inhibitors, primary screen, imaging, HEK293T, single point; HEK293T cells, Vif self-association by quenched fluorescence, 24 h; inhibition, % at 7.49 µM; hit rate 0.35% among 340,000; in the data active = inhibition above about 50%, passing the limit was not always enough; inconclusive = no clear call, values can overlap the other calls; inactive = below about 31%
SR-BI uptake up = activators of SR-BI mediated DiI-HDL uptake, primary screen, ldlA[mSR-BI] CHO cells, DiI fluorescence; activation, % at 12.5 µM; hit rate 0.096% among 320,000; 3 h; 100 = double the neutral-control signal;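 active = mean replicate activation of at least 60% and every replicate at or above 60%; inconclusive = mean or all-replicate condition met, but not both; inactive = mean below 60% and not all replicates reaching 60%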;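 note: 0% = median plate neutral-control signal and 100% = twice that signal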
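Test system: SR-BI-overexpressing, LDLR-lacking CHO cells; Medium: Ham's F12 with 0.5% BSA, HEPES 25 mM, pH 7.4; Schedule: 3 h, 37 °C; Technique: bottom-read fluorescence, 550/595 nm.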
A1 inh = caspase 3/7 activation in MEF A1-2A-BIM cells, primary screen, A1 inhibitor project, cell-based, luminescence, HTS; Caspase-Glo 3/7 luminescence, 3 h; percent of clofoctol response, vehicle zero; caspase activation, % (no concentration beside the values); hit rate 0.066% among 330,000;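 active = over half of replicate activation scores above 10%, or exactly half above 10 with the replicate mean above 10; inconclusive = replicate mean below 10 yet half the replicates above 10; inactive = over half of replicates below 10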
Starred values were filed as active, the others as inactive; i = inactive; ? = inconclusive; nt = no result given.

SMILES	H9c2 TAG inh	SR-BI HDL uptake	Vif imaging	SR-BI uptake up	A1 inh
CCOc1ccccc1NC(=O)Nc1cccc(C(C)=O)c1	nt	78*	0	-78	0
N#Cc1ccc(-c2cccnc2)nc1SCC(=O)Nc1sc2c(c1C#N)CCC2	nt	76*	15	-76	0
O=C1/C(=N\S(=O)(=O)c2cccs2)C([n+]2ccc(CCCc3ccccc3)cc2)=C([O-])c2ccccc21	16	nt	1	nt	-1
COc1cccc(-c2cc(C(=O)Nc3nc4ccccc4s3)c3ccccc3n2)c1	nt	88*	-6	-88	0
Cc1ccc(-n2nc3c(N4CCC(C(=O)NCCc5ccccc5C)CC4)nnc(C)c3c2C)cc1	nt	24	54*	-24	-1
Cc1cccc(NS(=O)(=O)c2ccc(C(=O)N3CC(C)OC(C)C3)cc2)c1C (configuration not stated)	2	-2	-4	2	1
c1c[nH]c(CN2CCN(Cc3ncc[nH]3)CC2)n1	-12	-14	5	14	nt
CCc1cc(=O)oc2cc3occ(-c4ccc(OC)c(F)c4)c3cc12	nt	76*	-18	-59	0
CSc1cccc(NC(=O)N2CCc3ccc(NC(=O)c4ccccn4)cc3C2)c1	nt	76*	2	-76	-5
CCC(CC)c1nnc(NC(=O)c2cccc(S(=O)(=O)N3CCc4ccccc43)c2)s1	nt	-22	-6	22	1
COc1ccc(C2=NOC(C(=O)NCc3cccs3)C2)cc1OC (configuration not stated)	nt	nt	nt	nt	0
C=CCc1ccc(OCc2ccc(C(=O)Nc3ccc(NC(C)=O)cc3)o2)c(OC)c1	nt	49	0	-49	0
CCc1nc(-c2ccc(OC)c(OC)c2)cc2cc(OC)c(OC)cc12	nt	56	nt	-56	-1
O=C(NNC(=S)Nc1ccc(C(=O)O)c(O)c1)c1ccncc1	-1	-9	19	9	nt
O=C(COc1cccc(Cl)c1)Nc1ccc2c(c1)CCC2	-10	-19	105*	19	0
Fc1ccc(-c2nc3c(-c4ccccc4)cnn3cc2CCN2CCOCC2)cc1	11	6	0	-6	-1
Cc1cc(C)c(S(=O)(=O)Nc2ccc(Cl)cn2)c(C)c1	nt	-6	-4	6	0
COc1ccc(NC(=O)/C(C#N)=C/c2ccc(OCCN3CCOCC3)c(OC)c2)c(OC)c1	nt	75*	2	-75	0
Cc1cc(NC(=O)CSc2nc3c(sc4ccccc43)c(=O)n2CCCN2CCOCC2)n[nH]1	nt	-20	94*	20	-1
Cc1ccc(CNC(=O)c2ccc([N+](=O)[O-])o2)cc1	-29	-1	6	1	1
O=C(NC1=NCCS1)c1cccc2ccccc12	13	2	0	-2	-1
Cc1nc(N2CCC(C)CC2)c2c(C)c(C(=O)Nc3cccc(C(F)(F)F)c3)sc2n1	20	87*	-2	-87	1
CNC(=S)Nc1cc2oc3ccccc3c2cc1OC	10	94*	-8	-94	1
COc1cc(CN2CCc3ccc(NC(=O)CCc4ccccc4OC)cc3C2)ccc1O	7	70*	4	-70	0
COC(=O)c1ccccc1-c1c2ccc(=N)cc-2oc2cc(N)ccc12	i	77*	-4	-77	2
SMILES	H9c2 TAG inh	SR-BI HDL uptake	Vif imaging	SR-BI uptake up	A1 inh
COc1cc(CN2CCc3ccccc3C2)ccc1O	125	nt	-1	nt	33*
COc1cc(NC(=O)c2ccco2)c(OC)cc1NC(=O)c1cc(OC)c(OC)c(OC)c1	11	79*	-2	-79	0
COc1ccc(NC(=O)CCn2c(=S)[nH]c3ccccc3c2=O)cc1Cl	-8	nt	57*	nt	nt
CCOC(=O)C1CCN(C(=O)c2cc(S(=O)(=O)N(C)C)ccc2N2CCCC2)CC1	-27	-11	1	11	0
COc1cccc(/C=N/NC(=O)c2cc3c(OC)cccc3[nH]2)c1O	nt	103*	4	-103	0
O=C(c1ccco1)N1CCN(C2CC(=O)N(c3ccc(F)c(Cl)c3)C2=O)CC1 (configuration not stated)	nt	13	5	-13	0

Screens from PubChem BioAssay.
